Assay outcomes as filed in PubChem BioAssay.
Rad51 HR inh = Rad51 (human) homologous recombination inhibition. hRad51 DNA strand exchange, fluorescence dequenching. AID 1385. inhibition, % at 10 µM. Q06609. 200,000 tested, 0.085% active;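 active means inhibition above 40% at the single screening dose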;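 further: 0% = DMSO control wells and 100% = blanks with heterologous ssDNA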
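System: hRad51 filaments on single-stranded DNA; reagent: Fluorescein- and BHQ1-tagged 47-mer duplex; compound dosing: one concentration, 10 µM final; timing: filaments 15 min 37 °C, then compound 30 min; measured by: fluorescein emission 520 nm, excitation 485 nm; benchmarks: per-plate controls and blanks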
Cl transport mod = modulators of human KCC2 chloride dependent transport; KCC2 cells, thallium flux FluoZin-2 fluorescence; B-score of Tl+ flux slope (higher = more flux/activation; lower = inhibition) at 10 µM; AID 1456; 190,000 tested, 2.2% active; Q9H2X9;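 active means thallium flux slope and its plate-corrected score both differing from the plate sample mean at a set confidence after two filtering rounds, in either direction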;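 further: slope of fluorescence scaled to starting intensity during 10 to 20 s after thallium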
Target sequence (Q9H2X9 whole entry, looked up): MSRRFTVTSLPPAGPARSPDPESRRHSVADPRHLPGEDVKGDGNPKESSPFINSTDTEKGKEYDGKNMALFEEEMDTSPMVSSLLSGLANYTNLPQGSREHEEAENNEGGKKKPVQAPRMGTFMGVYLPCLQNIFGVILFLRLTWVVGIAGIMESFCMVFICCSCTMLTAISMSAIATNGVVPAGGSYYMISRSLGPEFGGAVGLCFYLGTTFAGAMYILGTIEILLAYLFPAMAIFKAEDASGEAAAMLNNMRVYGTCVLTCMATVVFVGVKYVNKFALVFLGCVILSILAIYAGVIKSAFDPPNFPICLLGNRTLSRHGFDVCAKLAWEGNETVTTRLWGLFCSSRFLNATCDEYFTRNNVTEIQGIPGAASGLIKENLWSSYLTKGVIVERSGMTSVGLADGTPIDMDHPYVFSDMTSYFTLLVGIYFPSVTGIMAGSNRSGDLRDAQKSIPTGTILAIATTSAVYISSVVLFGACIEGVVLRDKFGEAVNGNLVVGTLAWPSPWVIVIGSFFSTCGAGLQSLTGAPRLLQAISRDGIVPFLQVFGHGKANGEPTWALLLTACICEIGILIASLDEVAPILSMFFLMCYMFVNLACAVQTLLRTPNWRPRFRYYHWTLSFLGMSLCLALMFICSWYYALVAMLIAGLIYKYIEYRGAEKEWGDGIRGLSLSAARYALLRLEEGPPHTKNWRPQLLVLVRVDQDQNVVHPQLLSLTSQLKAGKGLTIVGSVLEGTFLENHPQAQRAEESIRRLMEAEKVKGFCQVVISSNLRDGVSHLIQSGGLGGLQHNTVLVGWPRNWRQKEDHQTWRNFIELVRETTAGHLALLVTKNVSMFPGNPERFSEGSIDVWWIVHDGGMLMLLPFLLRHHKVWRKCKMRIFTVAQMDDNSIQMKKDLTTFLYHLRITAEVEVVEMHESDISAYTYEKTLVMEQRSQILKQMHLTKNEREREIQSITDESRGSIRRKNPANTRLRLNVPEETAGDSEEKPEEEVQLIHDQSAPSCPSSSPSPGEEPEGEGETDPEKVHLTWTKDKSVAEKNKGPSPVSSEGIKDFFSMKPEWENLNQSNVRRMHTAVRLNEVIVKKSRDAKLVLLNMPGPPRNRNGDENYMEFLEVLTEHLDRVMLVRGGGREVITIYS
CHT inh = human CHT choline transport inhibition | Q9GZV3 | CHT-expressing cells, membrane potential dye, choline response; stronger effect = lower value | B-score at 10 µM | 310,000 tested, 0.86% active | AID 488975;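 active means B-score over 3 SD under the library average, and starting fluorescence ratio not unusually high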;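 further: choline stimulus applied at its EC90 after an EC20 pre-addition; B-score computed on integrated fluorescence ratio after choline addition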
CHT allo act = allosteric activators of human choline transporter CHT. Q9GZV3. CHT-expressing cells, membrane potential dye, choline EC20; stronger effect = higher value; LV-AA mutant CHT in HEK293 cells. B-score at 10 µM. 310,000 tested, 0.49% active;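 active means initial fluorescence not abnormally high and integrated response B-score, plate-corrected, over 3 SD above library mean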
KCC2 secondary = KCC2 (human) modulation, secondary assay | shares compounds with Cl transport mod | HEK293-KCC2, thallium flux, FluoZin2 fluorescence; stronger effect = higher value | normalised thallium flux (F/F0 slope) at 10 µM | 3,700 tested, 15% active | AID 1713;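 active means thallium flux slope above the same plate's solvent-only control mean plus 3 SD; inconclusive means the two replicate wells disagree; inactive means no significant difference from solvent-only control wells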
KCC2 bumet counter = thallium flux despite bumetanide block in KCC2 cells, secondary assay 3 | normalized thallium flux at 10 µM | shares compounds with Cl transport mod | 3,700 tested, 49% active | AID 1714 | HEK293-KCC2 + bumetanide/ouabain, thallium flux FluoZin2; stronger effect = higher value;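 active means thallium entry rate above the same plate's blocked-transporter control wells by more than 3 SD; inconclusive means the two repeat wells disagree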;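 further: raw slope of fluorescence over initial fluorescence between 10 and 20 s after thallium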
KCC2 sec2 = confirmation of human KCC2 transport modulators. shares compounds with Cl transport mod. HEK293-KCC2, thallium flux FluoZin2 fluorescence; actives lie on both sides; F/F0 rise rate, 10–20 s post-thallium. normalized thallium flux at 10 µM. 3,700 tested, 23% active;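 active means thallium flux slope more than 3 SD above or below the plate's solvent-only control mean, mostly below; inconclusive means the two repeat wells disagreed; inactive means no significant shift from solvent-only controls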;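 further: raw slope with 0.1% DMSO as baseline and bumetanide as block control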
HEK293 Tl flux = counter-screen for KCC2 modulators: effect in parental HEK293 cells | shares compounds with Cl transport mod | thallium flux FluoZin2, ouabain; baseline-ratio fluorescence slope, 10–20 s after thallium | thallium flux rate (normalised fluorescence) at 10 µM | 3,700 tested, 46% active;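 active means thallium flux rate significantly above the same plate's solvent-only control wells, beyond their mean plus 3 SD; inconclusive means the two replicate wells gave conflicting results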
KCC2 ouabain = modulates human KCC2 on retest with ouabain; shares compounds with Cl transport mod; HEK293-KCC2, thallium flux FluoZin2 fluorescence; bidirectional: low = inhibitor, high = activator; raw Tl+ flux slope (below DMSO = inhibition, above = activation) at 10 µM; 3,700 tested, 48% active; AID 1717;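 active means thallium flux slope beyond 3 SD from same-plate DMSO control mean in most replicates, usually higher, sometimes lower; inconclusive means repeat tests gave conflicting results; inactive means no significant difference from controls in most replicates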;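 further: slope of initial-normalized fluorescence between seconds 10 and 20 after thallium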
HEK293 Tl flux2 = counter-screen for KCC2 modulators: effect in parental HEK293 cells; shares compounds with Cl transport mod; thallium flux FluoZin-2 fluorescence slope; thallium flux slope at 10 µM; 3,700 tested, 33% active;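 active means thallium flux slope above the same plate's solvent-control mean plus 3 SD in both duplicate wells; inconclusive means duplicate wells that disagreed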;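 further: run without ouabain in cells lacking the KCC2 cotransporter; slope of fluorescence scaled to its starting value between 10 and 20 s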
* marks the source's active call; other numbers are inactive results; i = inactive; ? = inconclusive; . = no result shown. A selection: hits, their analogues and other compounds. The true share with any hit is near 2.6%.

SMILES | Rad51 HR inh | Cl transport mod | CHT inh | CHT allo act | KCC2 secondary | KCC2 bumet counter | KCC2 sec2 | HEK293 Tl flux | KCC2 ouabain | HEK293 Tl flux2
CC(C)(C)C(=O)/C=c1\[nH]c(=O)/c(=C\c2ccc(C#N)cc2)s1 | -11 | 30* | i | i | 0.019* | 0.05* | 0.037 | ? | 0.048* | ?
Cc1cc(C)n2nc(CNS(=O)(=O)c3ccc(F)c(C)c3)nc2n1 | . | . | i | i | . | . | . | . | . | .
O=C(Nc1ccccc1F)c1ccc(CSc2ccccc2)o1 | 7 | -5.1* | i | i | 0.0087 | 0.0058 | 0.025* | 0.006 | 0.013* | 0.0091
O=C(CN1C(=O)NC2(CCCc3ccccc32)C1=O)NC1CCCCC1 (stereo not drawn) | . | . | i | i | . | . | . | . | . | .
COc1cccc(-c2nnc(NC(=O)c3cccc(F)c3)o2)c1 | 4 | 33* | i | i | ? | 0.1* | 0.088* | 0.085* | 0.092* | 0.083*
CCCCCCCCc1nc(SCC(C)=O)n[nH]1 | 11 | 0.067 | i | i | . | . | . | . | . | .
CC1(C)CC2(CCO1)C(Nc1ccccc1)=NC(=S)N2c1ccccc1 (stereo not drawn) | -5 | 14* | i | i | 0.014* | 0.034* | 0.035 | 0.021* | 0.029 | 0.014*
O=C(Nc1ccc(Cc2ccncc2)cc1)c1ccc(N2CCOCC2)c([N+](=O)[O-])c1 | -1 | -5.9* | i | i | 0.0089 | ? | ? | 0.0074 | 0.016* | 0.01
CC(C)(C)c1ccc(C(=O)N2CCN(c3ccc(N4CCOCC4)nn3)CC2)cc1 | . | . | i | i | . | . | . | . | . | .
O=Cc1c(C(=O)O)n(CC(=O)O)c2ccccc12 | -5 | -0.11 | i | i | . | . | . | . | . | .
CC1C(=NO)C(C)C(c2ccc(N(C)C)cc2)NC1c1ccc(N(C)C)cc1 (stereo not drawn) | . | 0.5 | i | i | . | . | . | . | . | .
COc1cc(/C=C2/C(=O)N(c3ccc(Br)cc3)N=C2C)cc([N+](=O)[O-])c1O | . | . | i | i | . | . | . | . | . | .
COc1ccc(C2=NO[C@@](CC(=O)O)(C(=O)Nc3ccc4c(c3)OCCO4)C2)cc1 | . | . | i | i | . | . | . | . | . | .
O=C(CN1C(=O)NC2(CCCC2)C1=O)Nc1nc(-c2ccc(F)cc2)cs1 | -14 | -6.6* | i | i | 0.0092 | 0.0066 | 0.027* | 0.0075 | 0.014* | 0.01
O=C(CSc1nc2ccccc2c(=O)n1Cc1ccc(F)cc1)NCc1cccs1 | 1 | 27* | i | i | 0.0066 | 0.031* | 0.05* | 0.035* | 0.038* | 0.036*
Cc1ccc(C)c(/C=C/C(=O)c2ccccc(=O)c2O)c1 | 18 | 40* | i | i | 0.0061 | 0.067* | 0.061* | 0.062* | 0.062* | 0.051*
O=C(OCn1ncc(Br)c(Br)c1=O)c1ccccc1Cl | -11 | . | i | i | . | . | . | . | . | .
CCN(CC)CCSc1nc2ccccc2c(=S)n1-c1ccccc1 | -1 | 2.8* | i | 6.6* | 0.01 | 0.0056 | 0.034 | 0.0086 | 0.02 | 0.011
COc1ccc(CNC(=O)CN(C(=O)CCC(=O)Nc2nccs2)c2ccc(C)cc2)cc1 | . | . | i | i | . | . | . | . | . | .
O=C(CSc1nnc(-c2cc3ccccc3cc2O)n1Cc1ccco1)c1ccc(F)cc1 | -2 | -0.17 | i | i | . | . | . | . | . | .
CN(CCc1ccccn1)C(=O)c1nn2c(C(F)(F)F)cc(-c3ccco3)nc2c1Cl | -4 | -5.2* | i | i | 0.0074 | 0.0051 | 0.031 | 0.0074 | 0.014* | 0.0098
CN(CC(=O)Nc1ccc(F)cc1Cl)Cc1cccs1 | . | . | i | i | . | . | . | . | . | .
O=C(COC(=O)c1cc([N+](=O)[O-])ccc1NCCO)c1ccccc1 | -1 | -3.2* | i | i | 0.0072 | ? | 0.023* | 0.0075 | ? | 0.01
O=C(Nc1ccccc1N1CCCCC1)c1ccco1 | 6 | -0.34 | i | i | . | . | . | . | . | .
Cc1ccc(Cn2nnc3c(=O)n(CC(=O)NCc4ccco4)cnc32)cc1 | -4 | -2.9* | i | i | 0.0073 | 0.0039 | ? | ? | 0.015* | 0.01
SMILES | Rad51 HR inh | Cl transport mod | CHT inh | CHT allo act | KCC2 secondary | KCC2 bumet counter | KCC2 sec2 | HEK293 Tl flux | KCC2 ouabain | HEK293 Tl flux2
Cc1ccc(C)c(NC(=S)N/N=C/C(C)c2ccccc2)c1 (stereo not drawn) | 11 | 25* | i | i | 0.011 | 0.024* | 0.033 | ? | ? | 0.0084
C=CCn1c(O)c(N=NC(=S)Nc2cccc(OC)c2)c2ccccc21 | . | 71* | i | i | 0.02* | 0.11* | 0.031 | 0.041* | 0.052* | 0.013*
COc1ccc(CNC(=S)N/N=C(/C)c2ccccc2)cc1 | -27 | 5.7* | i | i | 0.0071 | 0.023* | 0.034 | 0.014* | ? | 0.016*
COc1ccc(C(=O)COC(=O)CN2C(=O)C3C4CCC(C4)C3C2=O)cc1 (stereo not drawn) | . | . | i | i | . | . | . | . | . | .
Cc1noc(/C=C/N(C)C)c1S(=O)(=O)N(C)CC(=O)NC1CCCCC1 | . | -7.1* | i | i | 0.01 | 0.0072 | 0.03 | ? | ? | 0.01
COc1ccc(OC)c(C(=O)COC(=O)c2ccccc2O)c1 | 3 | . | i | i | 0.0063 | 0.0059 | 0.028 | 0.0064 | 0.023* | ?
COc1cccc(CNC(=O)CCn2c(=O)c3cccn3c3cccnc32)c1 | . | . | i | i | . | . | . | . | . | .
O=C(O)c1nn(-c2ccccc2)ccc1=O | -2 | -0.6 | i | i | . | . | . | . | . | .
Cc1ccc(/C=C/C(=O)c2ccccc(=O)c2O)c(C)c1 | . | 68* | i | i | 0.013* | 0.088* | 0.04* | 0.056* | 0.073* | 0.02*
Cc1ccc(CSc2nnc(-c3ccc(NS(=O)(=O)c4ccccc4)cc3)o2)cc1 | -12 | -0.71 | i | i | . | . | . | . | . | .
CC(C)Cc1nnc(NC(=O)C2CCCC2)s1 | . | . | i | i | . | . | . | . | . | .
O=C(CNS(=O)(=O)c1ccc(Br)s1)NCC1COc2ccccc2O1 (stereo not drawn) | -9 | -0.84 | i | i | . | . | . | . | . | .
